We go through three molecules from ChEMBL document CHEMBL1147738, “Potent and selective mitogen-activated protein kinase kinase (MEK) 1,2 inhibitors. 1. 4-(4-bromo-2-fluorophenylamino)-1- methylpyridin-2(1H)-ones” (J Med Chem, 2006).

The target of data set [1] is Mitogen-activated protein kinase 1 (Homo sapiens) (UniProt P28482). Briefly: Inhibition of MAPK2/ERK2 at 10 uM. In a few lines:
(§1)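 Kinase panel run at Upstate (Dundee). Each compound was tested at 10 µM against each enzyme and reported as % inhibition.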

Data set [2] concerns the target Mitogen-activated protein kinase 14 (Homo sapiens) (UniProt Q16539). Briefly: Inhibition of SAPK2a/p38 at 10 uM. The method, boiled down: as §1
The target of data set [3] is Ribosomal protein S6 kinase alpha-1 (Homo sapiens) (UniProt Q15418). Briefly: Inhibition of MAPKAP-K1a at 10 uM. The method, boiled down:
as §1

A short description of data set [4]: Clearance in presence of human hepatocytes. Format: ADME, cell-based, Liver, Hepatocyte. In a few lines: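 Human hepatocytes (fresh or cryopreserved) diluted to 2 x 10⁶ viable cells/mL in supplemented Krebs-Henseleit buffer pH 7.3, mixed 1:1 with 2 µM compound working solution. Incubated at 37 °C, 5% CO₂, duplicates, one plate per timepoint. Quenched with labetalol internal standard and centrifuged; compound remaining measured by LC-MS/MS (ESI+, MRM).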

Data set [5] is described as follows: Aqueous solubility at pH 6.5. Format: physicochemical. The method, boiled down: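 Thermodynamic shake-flask method: crystalline solid (0.5 mg, crystallinity confirmed by polarizing microscopy) in 0.5 mL 10 mM potassium phosphate, pH 6.5, swirled 24 h at room temperature. Filtered aliquots were quantified by HPLC-PDA against a calibration curve.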
Data set [6] is described as follows: Volume of distribution in rat. The class given is ADME, organism-based. Particulars: Sprague-Dawley, in vivo, read-out: Vdss. The method, boiled down: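 Male Sprague Dawley rats (6-10 weeks) received IV 1 mg/kg (10% DMSO/90% saline) and PO 10 mg/kg (1% CMC/0.5% Tween 80). Serial tail-vein plasma was taken up to 24 h (IV) or 72 h (PO) and analysed by LC/MS/MS (9 ng/mL to 20 µg/mL). Parameters were calculated non-compartmentally.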

For data set [7], the system named is Rattus norvegicus. Briefly: AUC in rat at 1 mg/kg, iv. Details: dose 1 mg/kg, route intravenous. Particulars: in vivo. The class given is ADME, organism-based, Sprague-Dawley, Plasma. The method, boiled down:
(§2)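 Male Sprague Dawley rats (6-10 weeks), fed ad lib, dosed IV at 1 mg/kg (1 mg/mL in 10% DMSO/90% normal saline, 1 mL/kg). Tail-vein EDTA blood sampled 1, 5, 15, 30 min and 1, 2, 4, 8, 12, 24 h. Plasma analysed by LC/MS/MS after methanol protein precipitation, range 9 ng/mL to 20 µg/mL. Parameters derived by non-compartmental analysis.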

The test system of data set [8] is Rattus norvegicus. Briefly: AUC in rat at 10 mg/kg, po. Details: dose 10 mg/kg, route oral. The note with it: in vivo. The class given is ADME, organism-based, Sprague-Dawley, Plasma. In a few lines:
(§3)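 Male Sprague Dawley rats (6-10 weeks) were given 10 mg/kg by oral gavage (2 mg/mL in 1% CMC/0.5% Tween 80, 5 mL/kg). Tail-vein EDTA blood was drawn at 15 and 30 min and 1, 2, 4, 8, 12, 24, 48, 72 h. Plasma was quantified by LC/MS/MS after methanol precipitation. Parameters came from non-compartmental analysis.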

The nature of data set [9]: Half life in rat at 1 mg/kg, iv. Format: ADME, organism-based. Details: dose 1 mg/kg, route intravenous. Particulars: Sprague-Dawley, in vivo. The method, boiled down:
as §2

Data set [10] is described as follows: Half life in rat at 10 mg/kg, po. Format: ADME, organism-based. On the set-up: dose 10 mg/kg, route oral. Particulars: Sprague-Dawley, in vivo. The method, boiled down:
as §3

Data set [11] has as its target T1, Serine/threonine-protein kinase Chk1 (Homo sapiens) (UniProt O14757).
T1 sequence (whole entry): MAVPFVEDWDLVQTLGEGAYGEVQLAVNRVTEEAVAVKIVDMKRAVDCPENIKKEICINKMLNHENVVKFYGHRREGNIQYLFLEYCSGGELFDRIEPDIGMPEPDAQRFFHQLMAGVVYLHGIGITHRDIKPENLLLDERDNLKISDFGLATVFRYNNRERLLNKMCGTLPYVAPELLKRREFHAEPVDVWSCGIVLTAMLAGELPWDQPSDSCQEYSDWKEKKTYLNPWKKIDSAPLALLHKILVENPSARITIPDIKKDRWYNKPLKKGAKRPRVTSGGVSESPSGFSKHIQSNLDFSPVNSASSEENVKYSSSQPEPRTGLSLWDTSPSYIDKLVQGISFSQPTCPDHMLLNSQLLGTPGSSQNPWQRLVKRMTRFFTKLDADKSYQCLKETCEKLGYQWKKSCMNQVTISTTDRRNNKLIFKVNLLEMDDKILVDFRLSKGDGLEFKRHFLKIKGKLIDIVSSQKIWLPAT
Briefly: Inhibition of CHK1 at 10 uM. The method, boiled down:
as §1

The target of data set [12] is Casein kinase II (Homo sapiens) (UniProt P67870+P68400+P19784). Briefly: Inhibition of CK2 at 10 uM. The class given is protein-complex assay. In a few lines: as §1
The target of data set [13] is MAP kinase-activated protein kinase 2 (Homo sapiens) (UniProt P49137). Briefly: Inhibition of MAPKAP-K2 at 10 uM. In a few lines: as §1
For data set [14], the target named is Ribosomal protein S6 kinase alpha-5 (Homo sapiens) (UniProt O75582). Briefly: Inhibition of MSK1 at 10 uM. In a few lines: as §1
Data set [15] deals with T2, MAP kinase-activated protein kinase 5 (Homo sapiens) (UniProt Q8IW41).
T2 sequence (whole entry): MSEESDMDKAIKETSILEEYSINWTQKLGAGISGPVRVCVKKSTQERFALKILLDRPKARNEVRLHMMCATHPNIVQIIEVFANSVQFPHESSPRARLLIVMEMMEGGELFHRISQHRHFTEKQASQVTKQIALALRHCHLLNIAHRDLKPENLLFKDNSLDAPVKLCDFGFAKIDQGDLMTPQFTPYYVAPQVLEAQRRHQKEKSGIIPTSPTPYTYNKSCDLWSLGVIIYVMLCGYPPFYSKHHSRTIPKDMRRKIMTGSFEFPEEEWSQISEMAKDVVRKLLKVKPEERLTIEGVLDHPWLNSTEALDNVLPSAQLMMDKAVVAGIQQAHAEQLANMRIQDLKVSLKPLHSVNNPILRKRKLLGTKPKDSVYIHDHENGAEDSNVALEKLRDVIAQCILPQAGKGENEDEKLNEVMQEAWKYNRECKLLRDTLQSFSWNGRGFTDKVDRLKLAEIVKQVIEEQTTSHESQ
Briefly: Inhibition of PRAK at 10 uM. In a few lines:
as §1

Data set [16] has as its target cAMP-dependent protein kinase (PKA) (Homo sapiens) (UniProt P22694+P17612+P22612). Briefly: Inhibition of PKA at 10 uM. The class given is protein assay. In a few lines: as §1
Data set [17] has as its target T3, Lymphokine-activated killer T-cell-originated protein kinase (Homo sapiens) (UniProt Q96KB5).
T3 sequence (whole entry): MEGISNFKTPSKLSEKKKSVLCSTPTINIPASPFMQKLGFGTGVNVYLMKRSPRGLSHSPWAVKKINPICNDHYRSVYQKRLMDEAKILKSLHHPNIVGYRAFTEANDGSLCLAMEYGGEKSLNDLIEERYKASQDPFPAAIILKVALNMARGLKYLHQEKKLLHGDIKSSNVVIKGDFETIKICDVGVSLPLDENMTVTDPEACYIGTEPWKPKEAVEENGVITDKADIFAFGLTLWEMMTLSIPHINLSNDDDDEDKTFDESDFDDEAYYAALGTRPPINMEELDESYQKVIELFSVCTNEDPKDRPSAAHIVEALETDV
Briefly: Inhibition of PBK at 10 uM. The method, boiled down:
as §1

In data set [18] the target is Ribosomal protein S6 kinase (P70S6K) (Homo sapiens) (UniProt Q9UBS0+P23443). Briefly: Inhibition of p70 S6K at 10 uM. The class given is protein-complex assay. In a few lines: as §1
Data set [19] has as its target Glycogen synthase kinase-3 beta (Homo sapiens) (UniProt P49841). Briefly: Inhibition of GSK3b at 10 uM. In a few lines: as §1
The species entered for data set [20] is Homo sapiens. Particulars: at 10 µM.

SMILES strings stand for the structures. In brackets after ≈: the same amount, converted by molar mass.

Chain of MAP kinase-activated protein kinase 2 (Homo sapiens) (P49137 whole entry, looked up): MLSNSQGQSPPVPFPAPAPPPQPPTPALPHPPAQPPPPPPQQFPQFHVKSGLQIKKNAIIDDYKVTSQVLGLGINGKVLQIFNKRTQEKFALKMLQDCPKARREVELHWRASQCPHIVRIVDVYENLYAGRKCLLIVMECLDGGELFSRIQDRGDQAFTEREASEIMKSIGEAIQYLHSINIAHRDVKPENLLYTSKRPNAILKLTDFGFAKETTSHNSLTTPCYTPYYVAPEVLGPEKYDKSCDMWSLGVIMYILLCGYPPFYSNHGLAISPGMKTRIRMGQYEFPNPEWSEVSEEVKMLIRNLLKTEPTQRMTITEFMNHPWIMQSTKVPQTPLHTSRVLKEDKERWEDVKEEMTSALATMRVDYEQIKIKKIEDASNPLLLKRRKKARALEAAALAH
Chain of Mitogen-activated protein kinase 14 (Homo sapiens) (Q16539 whole entry): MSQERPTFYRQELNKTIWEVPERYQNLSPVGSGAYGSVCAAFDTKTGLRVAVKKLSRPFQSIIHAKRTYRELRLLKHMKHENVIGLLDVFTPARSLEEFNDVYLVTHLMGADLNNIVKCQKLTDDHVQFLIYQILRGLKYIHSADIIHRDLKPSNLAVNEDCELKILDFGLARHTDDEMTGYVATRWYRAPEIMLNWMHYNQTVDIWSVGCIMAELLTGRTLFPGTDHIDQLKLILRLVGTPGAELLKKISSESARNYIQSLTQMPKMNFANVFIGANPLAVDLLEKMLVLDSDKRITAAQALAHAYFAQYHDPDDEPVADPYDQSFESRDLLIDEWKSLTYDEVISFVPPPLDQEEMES
Chain of Ribosomal protein S6 kinase alpha-5 (Homo sapiens) (O75582 whole entry, looked up): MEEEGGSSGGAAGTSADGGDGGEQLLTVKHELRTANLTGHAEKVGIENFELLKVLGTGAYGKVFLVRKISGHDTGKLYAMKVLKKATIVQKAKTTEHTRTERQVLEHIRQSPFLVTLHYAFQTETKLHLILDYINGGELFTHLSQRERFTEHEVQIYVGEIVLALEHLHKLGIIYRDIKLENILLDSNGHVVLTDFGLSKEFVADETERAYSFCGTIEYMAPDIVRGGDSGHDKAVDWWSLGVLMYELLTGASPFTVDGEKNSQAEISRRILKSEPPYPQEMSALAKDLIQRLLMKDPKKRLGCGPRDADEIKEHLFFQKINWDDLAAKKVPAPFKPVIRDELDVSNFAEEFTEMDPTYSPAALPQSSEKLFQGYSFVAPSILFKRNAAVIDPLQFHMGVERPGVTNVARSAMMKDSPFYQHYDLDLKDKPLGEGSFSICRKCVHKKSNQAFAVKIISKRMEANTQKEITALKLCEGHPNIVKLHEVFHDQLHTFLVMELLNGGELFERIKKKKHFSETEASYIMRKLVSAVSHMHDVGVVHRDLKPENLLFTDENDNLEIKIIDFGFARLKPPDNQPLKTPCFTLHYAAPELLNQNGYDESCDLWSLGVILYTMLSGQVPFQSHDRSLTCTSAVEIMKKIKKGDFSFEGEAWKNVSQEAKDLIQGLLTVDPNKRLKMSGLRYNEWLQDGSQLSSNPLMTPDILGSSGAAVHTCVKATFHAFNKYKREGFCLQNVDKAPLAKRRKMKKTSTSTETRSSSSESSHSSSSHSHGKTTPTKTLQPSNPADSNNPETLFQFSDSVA
Chain of Ribosomal protein S6 kinase alpha-1 (Homo sapiens) (Q15418 whole entry): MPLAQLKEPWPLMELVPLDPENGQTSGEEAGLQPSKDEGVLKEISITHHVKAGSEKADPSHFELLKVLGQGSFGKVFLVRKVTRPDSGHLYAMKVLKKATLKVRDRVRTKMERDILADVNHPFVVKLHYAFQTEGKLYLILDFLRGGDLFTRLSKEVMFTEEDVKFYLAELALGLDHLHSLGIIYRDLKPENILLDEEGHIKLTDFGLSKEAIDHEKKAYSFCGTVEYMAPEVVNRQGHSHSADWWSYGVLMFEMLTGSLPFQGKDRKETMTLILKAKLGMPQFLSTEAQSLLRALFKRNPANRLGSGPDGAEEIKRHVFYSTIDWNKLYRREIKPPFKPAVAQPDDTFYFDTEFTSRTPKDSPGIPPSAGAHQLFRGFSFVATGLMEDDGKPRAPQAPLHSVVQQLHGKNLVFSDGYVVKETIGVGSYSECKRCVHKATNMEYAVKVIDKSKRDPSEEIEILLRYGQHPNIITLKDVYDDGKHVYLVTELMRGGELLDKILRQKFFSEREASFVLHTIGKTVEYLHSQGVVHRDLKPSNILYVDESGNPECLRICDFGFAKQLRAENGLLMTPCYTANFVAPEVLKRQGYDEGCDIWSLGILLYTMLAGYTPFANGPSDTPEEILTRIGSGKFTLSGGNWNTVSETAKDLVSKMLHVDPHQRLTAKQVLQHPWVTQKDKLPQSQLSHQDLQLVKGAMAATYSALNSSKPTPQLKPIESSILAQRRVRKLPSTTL
Chain of Mitogen-activated protein kinase 1 (Homo sapiens) (P28482 whole entry): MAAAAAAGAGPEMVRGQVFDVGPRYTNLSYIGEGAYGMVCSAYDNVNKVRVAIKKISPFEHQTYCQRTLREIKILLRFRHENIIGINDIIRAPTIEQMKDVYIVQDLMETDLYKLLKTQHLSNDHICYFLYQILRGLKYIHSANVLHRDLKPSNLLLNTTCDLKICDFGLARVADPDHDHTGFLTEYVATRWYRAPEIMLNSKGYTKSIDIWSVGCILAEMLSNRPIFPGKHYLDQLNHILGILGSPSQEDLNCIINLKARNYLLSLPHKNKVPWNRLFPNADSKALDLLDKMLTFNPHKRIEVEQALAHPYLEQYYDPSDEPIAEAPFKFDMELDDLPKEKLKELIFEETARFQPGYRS
Chain of Glycogen synthase kinase-3 beta (Homo sapiens) (P49841 whole entry, looked up): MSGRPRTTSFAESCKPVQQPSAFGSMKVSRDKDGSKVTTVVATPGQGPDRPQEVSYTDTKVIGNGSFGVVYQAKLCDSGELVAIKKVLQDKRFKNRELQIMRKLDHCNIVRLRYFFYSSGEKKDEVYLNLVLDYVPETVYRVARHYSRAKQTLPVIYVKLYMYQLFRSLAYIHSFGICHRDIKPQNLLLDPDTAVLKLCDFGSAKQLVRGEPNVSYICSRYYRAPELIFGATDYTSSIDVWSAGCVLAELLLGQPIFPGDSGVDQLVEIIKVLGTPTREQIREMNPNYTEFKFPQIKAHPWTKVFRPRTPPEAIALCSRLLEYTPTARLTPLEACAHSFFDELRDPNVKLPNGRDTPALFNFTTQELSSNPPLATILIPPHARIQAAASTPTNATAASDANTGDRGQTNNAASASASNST

`CCONC(=O)c1cn(C)c(=O)c(C)c1Nc1ccc(Br)cc1F`: the inhibition is 6% in data set [1]; -3% in data set [2]; 3% in data set [3]; 8% in data set [11]; 4% in [12]; 14% in [13]. In addition, the inhibition in [14] was 5%; in [15] it was 18%; in data set [16], -1%; in [17], 3%; in data set [18], -1%; in data set [19], 15%. For the same molecule, in data set [20], the inhibition is -3%. Also, the CLhep predicted in [4] was 5 mL/min/kg. Moreover, the solubility in [5] was 60 µg/mL (≈ 151 µM). For the same molecule, in [6], the Vd was determined as 0.4 L/kg. Also, the figures for the AUC in [7] and in [8] were 8900 ng·h/mL and 75000 ng·h/mL, respectively. Also, the values for the half-life in data set [9] and in data set [10] were 2.5 h and 4.7 h, respectively.
For the molecule `Cc1c(Nc2ccc(Br)cc2F)c(C(=O)NOCCO)cn(C)c1=O`, the inhibition was 6% in data set [1]; 20% in data set [2]; -9% in data set [3]; 11% in [11]; -1% in data set [12]; 8% in data set [13]. Further, the inhibition in [14] is 2%; in data set [15] it was 16%; in data set [16] it was 15%; in data set [17], -8%; in [18], 18%; in data set [19] it was 17%. The inhibition in data set [20] is -7%. Besides, the CLhep predicted in data set [4] is 6 mL/min/kg. The same molecule registered a solubility in [5] of 450 µg/mL (≈ 1090 µM). Moreover, the Vd in [6] came out at 1.1 L/kg. Further, the figures for the AUC in data set [7] and in data set [8] were 2260 ng·h/mL and 12000 ng·h/mL, respectively. Further, the results for the half-life in data set [9] and in data set [10] were 1.6 h and 3 h, respectively.
For `CONC(=O)c1cn(C)c(=O)c(C)c1Nc1ccc(Br)cc1F`, the inhibition in [1] is -9%; in data set [2], 3%; in data set [3] it was -8%; in data set [11], -3%; in [12], -4%; in data set [13], 1%. Besides, the inhibition in [14] was 6%; in data set [15] it was 9%; in data set [16], -7%; in [17] it was -4%; in data set [18], -2%; in [19], 12%. The inhibition in [20] was -9%. In [4], the CLhep predicted was 5 mL/min/kg. The molecule also displayed a solubility in data set [5] of 200 µg/mL (≈ 521 µM). Moreover, the Vd in [6] was 0.4 L/kg. Moreover, the AUC in [7] amounted to 11500 ng·h/mL; in data set [8], 88300 ng·h/mL. For the same molecule, the half-life in data set [9] is 3.5 h; in [10] it was 4.7 h.
